Published values pooled from the literature.
Compare with care: the assays were run in different laboratories.
Medium: Caco-2

SMILES	concentration	time	pH	efflux ratio
CCCCCCOC(=O)NC(=N)c1ccc(NCc2nc3cc(C(=O)N(CCC(=O)OCC)c4ccccn4)ccc3n2C)cc1	5 µM	2 h	–	510
NCCOCC(=O)N1CCC[C@H](C(=O)NCc2nc(-c3ccc(C(F)(F)F)cc3)cs2)C1	–	–	–	120
Cc1cc(C)c(CNC(=O)c2cc(Cl)c3c(c2C)O[C@@](C)([C@H]2CC[C@H](N(C)C)CC2)O3)c(=O)[nH]1	1 µM	–	–	52.4
N#Cc1ccc(C[C@H](Nc2nnc(-c3ccc(F)cc3)o2)C(=O)N2CCc3ccccc32)cc1	100 µM	2 h	–	3.8
C[C@H]1O[C@@H](O[C@H]2[C@@H](O)C[C@H](O[C@H]3[C@@H](O)C[C@H](O[C@H]4CC[C@@]5(C)[C@H](CC[C@@H]6[C@@H]5C[C@@H](O)[C@]5(C)[C@@H](C7=CC(=O)OC7)CC[C@]65O)C4)O[C@@H]3C)O[C@@H]2C)C[C@H](O)[C@@H]1O	10 µM	2 h	–	28.3
O=c1cc(-c2ccc(O)cc2)oc2c([C@@H]3O[C@H](CO)[C@@H](O)[C@H](O)[C@H]3O)c(O)cc(O)c12	50 µg/mL	–	–	1.11
COCC(=O)N1CCC[C@H](C(=O)NCc2nc(-c3ccccc3)cs2)C1	–	–	–	1
N#Cc1ccc(C[C@H](Nc2ncc(-c3ccc(F)cc3)o2)C(=O)N2CCc3ccccc32)cc1	100 µM	2 h	–	19
Cc1ncc(Cl)cc1NCc1ccc(C(=O)N[C@@H](CC2CCCC2)C(=O)NC2CC2)s1	5 µM	2 h	pH 7.4	41
O=C(NCc1nc(-c2ccc(C(F)(F)F)cc2)cs1)[C@H]1CCCN(C(=O)COCCN2CCCC2)C1	–	–	–	46
O=C(Nc1ccc(OC(F)(F)F)cc1)N[C@H]1CC[C@H](Oc2ccc(C(=O)O)cc2)CC1	–	–	–	0.98
CC[C@]1(O)C[C@@H]2CN(CCc3c([nH]c4ccccc34)[C@@](C(=O)OC)(c3cc4c(cc3OC)N(C)[C@H]3[C@@](O)(C(=O)OC)[C@H](OC(C)=O)[C@]5(CC)C=CCN6CC[C@]43[C@@H]65)C2)C1	10 µM	2 h	–	13.5
CC(C)(N)COCC(=O)N1CCC[C@H](C(=O)NCc2nc(-c3ccc(C(F)(F)F)cc3)cs2)C1	–	–	–	240
O=c1c(O[C@@H]2O[C@H](CO)[C@H](O)[C@H](O)[C@H]2O)c(-c2ccc(O)c(O)c2)oc2cc(O)cc(O)c12	50 µg/mL	–	–	1.26
